Calls of active or inactive are those of the source. The calls are words filed in the database; no cut-off is given here. Some results are limits rather than exact numbers.

The subject of assay [1] is OVCAR-3. The assay is described as follows: Antitumor activity against human OVCAR-3 cells xenografted in nude mouse dosed as ip once weekly for three courses. Type of assay: functional. (In general: In xenograft studies the graft and the host belong to different species.)
Assay [2] relates to OVCAR-3. The assay is described as follows: Antitumor activity against human OVCAR-3 cells xenografted in nude mouse assessed as life span extension at 200 mg/kg, ip once weekly for three courses. Particulars: route intraperitoneal. The assay is classed as functional.
In assay [3] the test system is OVCAR-3. Put plainly: Antitumor activity against human OVCAR-3 cells xenografted in nude mouse assessed as life span extension at 134 mg/kg, ip once weekly for three courses. Particulars: route intraperitoneal. Type of assay: functional.
In assay [4] the test system is OVCAR-3. The assay is described as follows: Antitumor activity against human OVCAR-3 cells xenografted in nude mouse assessed as life span extension at 79 mg/kg, ip once weekly for three courses. The assay is classed as functional. The note with it: route intraperitoneal.
Another assay relates to A549. The assay is described as follows: Cytotoxicity against human A549 cells by SRB assay. Type of assay: functional, cell-based. A digest of the protocol: (§1)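 Cells exposed to compound or DMSO for the stated periods, fixed with 10% TCA, then stained with 0.4% (w/v) SRB in 1% acetic acid. Unbound dye removed with 1% acetic acid, bound dye dissolved in 10 mM Trizma base, absorbance read at 515 nm.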
A general note: Sulforhodamine B stains cellular protein and so reports cell mass.

For another assay, the system named is HCT-116. Put plainly: Cytotoxicity against human HCT116 cells by MTT assay. Type of assay: functional, cell-based. The procedure, abridged: (§2)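 After compound treatment, cells washed once with PBS and incubated 2 h with MTT. Formazan dissolved in DMSO, absorbance read at 570 nm.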
In general terms: Tetrazolium assays rely on reduction of a dye to a coloured formazan, in cell work by metabolically active cells.

A short description of assay [5]: Inhibition of tubulin polymerization. A digest of the protocol:
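Turbidimetric assembly assay. Tubulin 1.0 mg/mL (10 μM) preincubated 15 min at 30 °C with varying drug concentrations, without GTP. Samples then chilled, 0.4 mM GTP added, and turbidity followed for 20 min at 30 °C after a temperature jump from 0 °C.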

Assay [6] in a line: Cytotoxicity against human Hep3B cells by MTT assay. The assay is classed as functional, cell-based, Hep 3B2. The procedure, abridged: as §2
A further assay has as its system HL-60. Put plainly: Cytotoxicity against human HL60 cells by MTT assay. The assay is classed as functional, cell-based. The procedure, abridged:
as §2

A further assay deals with KB. The assay is described as follows: Cytotoxicity against human KB cells by SRB assay. The assay is classed as functional, cell-based. A digest of the protocol: as §1
The subject of the next assay is DU-145. Put plainly: Cytotoxicity against human DU145 cells by SRB assay. The assay is classed as functional, cell-based. The procedure, abridged:
as §1

Assay [7] is described as follows: Cytotoxicity against human KBVIN cells by SRB assay. The assay is classed as functional, cell-based. The procedure, abridged:
as §1

In another assay the test system is IGROV-1. The assay is described as follows: Cytotoxicity against human IGROV1 cells. The assay is classed as functional, cell-based.
Assay [8] in a line: Displacement of [3H]colchicine from tubulin at 1 uM […]. A digest of the protocol:
(§3)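 Tubulin (1.0 μM) incubated 10 min at 37 °C with 5.0 μM [3H]colchicine and inhibitor at 1.0 or 5.0 μM. At this time roughly 40–60% of maximal colchicine binding has occurred. Inhibition of radiolabel binding measured.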

Another assay deals with HCC 2998. The assay is described as follows: Cytotoxicity against human HCC2998 cells. The assay is classed as functional, cell-based.
A further assay has as its system KM12. Put plainly: Cytotoxicity against human KM12 cells. Type of assay: functional, cell-based.
The next assay relates to SNB-75. The assay is described as follows: Cytotoxicity against human SNB75 cells. Type of assay: functional, cell-based.
The next assay has as its system SK-MEL-5. The assay is described as follows: Cytotoxicity against human SK-MEL-5 cells. Type of assay: functional, cell-based.
A further assay concerns SF-539. The assay is described as follows: Cytotoxicity against human SF539 cells. Type of assay: functional, cell-based.
In assay [9] the test system is OVCAR-3. Put plainly: Cytotoxicity against human OVCAR-3 cells. The assay is classed as functional, cell-based.
A short description of assay [10]: Displacement of [3H]colchicine from tubulin at 5 uM by turbidimetry. A digest of the protocol:
as §3

With `O=c1cc(-c2ccccc2F)[nH]c2cc3c(cc12)OCO3`, the MTD in the assay with OVCAR-3 [1] was over 200 mg/kg. For the same molecule, the Activity amounted to 124% in the assay with OVCAR-3 [2], 133% in the assay on OVCAR-3 [3] and 79% in the assay on OVCAR-3 [4].
The IC50 is the concentration needed to halve the response being measured. On to `O=c1cc(-c2ccc3ccccc3c2)[nH]c2cc3c(cc12)OCO3`, for which the half-inhibitory concentration (IC50) in the assay with A549 was over 1000 nM; in the assay with HCT-116, over 1000 nM; in [5], over 40000 nM; in assay [6], over 1000 nM; with HL-60 it was 500 nM; with KB it was over 1000 nM. In addition, the IC50 (in the assay on DU-145; in [7]) was over 1000 nM each time.
For the molecule `O=c1cc(-c2coc3ccccc23)[nH]c2cc3c(cc12)OCO3`, the result in the assay with IGROV-1, with HCC 2998, with KM12, in the assay with SNB-75, in the assay on SK-MEL-5 and in the assay on SF-539 was Active. Moreover, the outcome in the assay with OVCAR-3 [9] was Active. The IC50 with A549 is 2980 nM; in the assay with HCT-116, 50 nM; in [5], 580 nM; in [6], 90 nM; with HL-60 it was 30 nM; in the assay on KB, 1050 nM. Also, the IC50 turned out to be 1870 nM in the assay on DU-145 and 590 nM in assay [7]. Moreover, the Activity was 39% in assay [8] and 51% in assay [10].
As for `O=c1cc(-c2cccc3cc4ccccc4cc23)[nH]c2cc3c(cc12)OCO3`, the IC50 in the assay on HCT-116 is 1600 nM; in [5] it was over 40000 nM; in assay [6], 2200 nM; in the assay on HL-60, 530 nM.
Regarding `Cc1cnc2nc(-c3csc4ccccc34)cc(O)c2c1`, the 50% inhibitory concentration (IC50) in assay [5] amounted to 370 nM.
As for `O=c1cc(-c2csc3ccccc23)[nH]c2cc3c(cc12)OCO3`, the concentration for half-maximal inhibition (IC50) with A549 is over 250 nM; in the assay with HCT-116, 140 nM; in assay [5], 760 nM; in [6], 60 nM; in the assay with HL-60, 170 nM; in the assay with KB, over 250 nM. The IC50 (in the assay on DU-145; in assay [7]) was over 250 nM each time. The Activity was 25% in assay [8] and 61% in assay [10].
Turning to `O=c1cc(-c2ccnc3ccccc23)[nH]c2cc3c(cc12)OCO3`, the half-inhibitory concentration (IC50) in the assay on A549 is over 5000 nM; with HCT-116, over 5000 nM; in [5], over 40000 nM; in assay [6] it was over 5000 nM; in the assay with HL-60, over 5000 nM; in the assay on KB, over 5000 nM. Moreover, the IC50 (in the assay on DU-145; in assay [7]) was over 5000 nM throughout.
Regarding `O=c1cc(-c2cccc3ccccc23)[nH]c2cc3c(cc12)OCO3`, the IC50 in the assay on A549 amounted to 130 nM; with HCT-116 it was 70 nM; in [5] it was 640 nM; in [6] it was 70 nM; in the assay with HL-60 it was 70 nM; in the assay on KB it was 130 nM. Moreover, the half-maximal inhibitory concentration (IC50) with DU-145 was 130 nM; in assay [7] it was 190 nM. Further, the Activity in assay [8] was 33%; in [10] it was 67%.
In [8], `COc1ccc(/C=C\c2cc(OC)c(OC)c(OC)c2)cc1O` returned an Activity of 91%.
`O=c1cc(-c2cccc3ncccc23)[nH]c2cc3c(cc12)OCO3`: the half-inhibitory concentration (IC50) in the assay on A549 is over 10000 nM; with HCT-116, over 10000 nM; in [5] it was 27000 nM; in assay [6] it was over 10000 nM; in the assay with HL-60, over 10000 nM; in the assay with KB, over 10000 nM. Moreover, the IC50 (in the assay with DU-145; in assay [7]) was over 10000 nM each time.
With `Cc1c(-c2cccc3ccccc23)c(=O)[nH]c2cc3c(cc12)OCO3`, the IC50 in the assay on HCT-116 is over 10000 nM; in assay [6], 4300 nM; in the assay with HL-60, over 10000 nM.
As to `O=c1cc(-c2ccc3ccccc3n2)[nH]c2cc3c(cc12)OCO3`, the 50% inhibitory concentration (IC50) in the assay on A549 was over 5000 nM; in the assay with HCT-116, over 5000 nM; in assay [5] it was over 40000 nM; in [6] it was over 5000 nM; with HL-60, over 5000 nM; in the assay with KB, over 5000 nM. Also, the 50% inhibitory concentration (IC50) (with DU-145; in assay [7]) was over 5000 nM in each case.
Regarding `O=c1cc(-c2cc3ccccc3o2)[nH]c2cc3c(cc12)OCO3`, the half-inhibitory concentration (IC50) in the assay on A549 is over 1000 nM; in the assay on HCT-116, over 1000 nM; in assay [5], over 4000 nM; in [6] it was over 1000 nM; in the assay on HL-60, over 1000 nM; with KB, over 1000 nM. The half-inhibitory concentration (IC50) (in the assay on DU-145; in assay [7]) was over 1000 nM each time.
On to `O=c1cc(-c2cc3ccccc3s2)[nH]c2cc3c(cc12)OCO3`, for which the 50% inhibitory concentration (IC50) (with A549; with HCT-116; in [6]; in the assay with HL-60; in the assay on KB; with DU-145) was over 1000 nM each time. In [7], the IC50 is over 1000 nM.
On to `O=c1cc(-c2cnc3ccccc3c2)[nH]c2cc3c(cc12)OCO3`, for which the IC50 was over 100 nM in the assay with A549; over 100 nM in the assay with HCT-116; over 4000 nM in assay [5]; over 100 nM in assay [6]; over 100 nM with HL-60; over 100 nM with KB. For the same molecule, the IC50 (in the assay on DU-145; in [7]) was over 100 nM throughout.
The molecule `COc1cccc(-c2cc(O)c3cc(N4CCCC4)ccc3n2)c1` yielded an MTD with OVCAR-3 [1] of 25 mg/kg.

Source of the values: ChEMBL document CHEMBL1158496, “Design and synthesis of 2-(3-benzo[b]thienyl)-6,7-methylenedioxyquinolin-4-one analogues as potent antitumor agents that inhibit tubulin assembly” (J Med Chem, 2009).
